Positions of bridges follow the written chain, without caps; N, C: chain ends. Non-standard residues stand in square brackets, D forms with d. Residues, ends and D or L forms follow the SMILES beside them. 1Nal = N[C@@H](Cc1cccc2ccccc12)C(=O)O
Key:
[1] = biological target: Sodium channel protein type 9 subunit alpha (Homo sapiens, UniProt Q15858); test: Inhibition of human Nav1.7 expressed in HEK293 cells assessed as inward peak current by ion-works quattro patch clamp electrophysiology method; type: cell-based
[2] = biological target: Sodium channel protein type 5 subunit alpha (Homo sapiens, UniProt Q14524); test: Inhibition of human Nav1.5 expressed in HEK293 cells assessed as inward peak current by ion-works quattro patch clamp electrophysiology method; type: cell-based
Outline: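 Stable HEK293 line expressing human NaV1.5, recorded by population patch clamp on the IonWorks Quattro.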

Sodium channel protein type 5 subunit alpha, sequence (Q14524 whole entry): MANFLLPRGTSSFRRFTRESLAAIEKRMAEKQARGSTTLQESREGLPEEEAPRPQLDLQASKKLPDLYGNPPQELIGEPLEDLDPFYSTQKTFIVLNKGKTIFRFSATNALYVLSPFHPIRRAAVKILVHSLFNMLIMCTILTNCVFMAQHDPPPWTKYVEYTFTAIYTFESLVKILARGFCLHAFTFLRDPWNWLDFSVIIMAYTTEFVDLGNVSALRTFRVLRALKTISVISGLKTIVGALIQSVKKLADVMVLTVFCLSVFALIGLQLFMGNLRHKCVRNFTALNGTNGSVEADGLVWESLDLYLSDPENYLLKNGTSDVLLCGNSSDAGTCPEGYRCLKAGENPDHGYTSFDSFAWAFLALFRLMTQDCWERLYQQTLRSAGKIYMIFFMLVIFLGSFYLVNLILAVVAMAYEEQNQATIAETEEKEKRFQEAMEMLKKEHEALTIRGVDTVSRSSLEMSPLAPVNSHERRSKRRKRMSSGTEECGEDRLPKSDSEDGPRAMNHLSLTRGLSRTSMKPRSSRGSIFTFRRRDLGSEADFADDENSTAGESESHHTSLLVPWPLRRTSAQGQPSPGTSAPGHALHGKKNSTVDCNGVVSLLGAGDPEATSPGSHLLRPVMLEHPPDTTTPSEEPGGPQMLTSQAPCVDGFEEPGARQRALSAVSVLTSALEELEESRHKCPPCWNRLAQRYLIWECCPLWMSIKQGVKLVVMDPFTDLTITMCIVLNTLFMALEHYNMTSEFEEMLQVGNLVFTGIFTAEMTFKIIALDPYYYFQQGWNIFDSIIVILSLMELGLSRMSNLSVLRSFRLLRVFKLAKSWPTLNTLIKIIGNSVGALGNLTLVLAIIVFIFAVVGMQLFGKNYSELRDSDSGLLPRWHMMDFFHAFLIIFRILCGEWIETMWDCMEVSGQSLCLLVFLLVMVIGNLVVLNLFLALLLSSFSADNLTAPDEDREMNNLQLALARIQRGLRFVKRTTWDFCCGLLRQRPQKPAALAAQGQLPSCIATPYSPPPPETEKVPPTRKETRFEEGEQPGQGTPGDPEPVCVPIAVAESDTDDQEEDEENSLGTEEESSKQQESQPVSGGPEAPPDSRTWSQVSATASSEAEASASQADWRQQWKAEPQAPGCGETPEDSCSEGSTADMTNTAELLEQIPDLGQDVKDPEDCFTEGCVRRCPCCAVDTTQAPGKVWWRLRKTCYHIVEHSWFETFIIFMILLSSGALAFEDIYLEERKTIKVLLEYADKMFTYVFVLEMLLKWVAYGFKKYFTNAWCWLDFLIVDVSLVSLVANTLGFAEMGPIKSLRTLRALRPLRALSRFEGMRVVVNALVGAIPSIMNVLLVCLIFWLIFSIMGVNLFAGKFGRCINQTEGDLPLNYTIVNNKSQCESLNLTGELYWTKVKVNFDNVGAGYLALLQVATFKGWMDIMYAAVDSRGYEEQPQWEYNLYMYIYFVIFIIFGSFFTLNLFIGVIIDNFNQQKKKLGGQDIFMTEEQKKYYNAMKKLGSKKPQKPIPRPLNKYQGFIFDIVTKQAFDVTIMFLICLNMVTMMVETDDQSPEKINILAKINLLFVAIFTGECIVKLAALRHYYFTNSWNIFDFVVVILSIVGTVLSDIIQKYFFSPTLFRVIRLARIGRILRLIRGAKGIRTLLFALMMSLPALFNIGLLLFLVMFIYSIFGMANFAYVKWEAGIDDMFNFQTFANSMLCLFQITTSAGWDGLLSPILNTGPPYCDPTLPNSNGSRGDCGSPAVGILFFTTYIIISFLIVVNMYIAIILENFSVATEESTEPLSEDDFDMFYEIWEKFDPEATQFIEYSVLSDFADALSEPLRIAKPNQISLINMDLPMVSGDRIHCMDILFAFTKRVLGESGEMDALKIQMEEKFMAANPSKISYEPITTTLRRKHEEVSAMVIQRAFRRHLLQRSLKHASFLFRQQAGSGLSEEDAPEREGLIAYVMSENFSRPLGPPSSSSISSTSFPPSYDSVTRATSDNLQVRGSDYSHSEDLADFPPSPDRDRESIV
Sodium channel protein type 9 subunit alpha, sequence (Q15858 whole entry): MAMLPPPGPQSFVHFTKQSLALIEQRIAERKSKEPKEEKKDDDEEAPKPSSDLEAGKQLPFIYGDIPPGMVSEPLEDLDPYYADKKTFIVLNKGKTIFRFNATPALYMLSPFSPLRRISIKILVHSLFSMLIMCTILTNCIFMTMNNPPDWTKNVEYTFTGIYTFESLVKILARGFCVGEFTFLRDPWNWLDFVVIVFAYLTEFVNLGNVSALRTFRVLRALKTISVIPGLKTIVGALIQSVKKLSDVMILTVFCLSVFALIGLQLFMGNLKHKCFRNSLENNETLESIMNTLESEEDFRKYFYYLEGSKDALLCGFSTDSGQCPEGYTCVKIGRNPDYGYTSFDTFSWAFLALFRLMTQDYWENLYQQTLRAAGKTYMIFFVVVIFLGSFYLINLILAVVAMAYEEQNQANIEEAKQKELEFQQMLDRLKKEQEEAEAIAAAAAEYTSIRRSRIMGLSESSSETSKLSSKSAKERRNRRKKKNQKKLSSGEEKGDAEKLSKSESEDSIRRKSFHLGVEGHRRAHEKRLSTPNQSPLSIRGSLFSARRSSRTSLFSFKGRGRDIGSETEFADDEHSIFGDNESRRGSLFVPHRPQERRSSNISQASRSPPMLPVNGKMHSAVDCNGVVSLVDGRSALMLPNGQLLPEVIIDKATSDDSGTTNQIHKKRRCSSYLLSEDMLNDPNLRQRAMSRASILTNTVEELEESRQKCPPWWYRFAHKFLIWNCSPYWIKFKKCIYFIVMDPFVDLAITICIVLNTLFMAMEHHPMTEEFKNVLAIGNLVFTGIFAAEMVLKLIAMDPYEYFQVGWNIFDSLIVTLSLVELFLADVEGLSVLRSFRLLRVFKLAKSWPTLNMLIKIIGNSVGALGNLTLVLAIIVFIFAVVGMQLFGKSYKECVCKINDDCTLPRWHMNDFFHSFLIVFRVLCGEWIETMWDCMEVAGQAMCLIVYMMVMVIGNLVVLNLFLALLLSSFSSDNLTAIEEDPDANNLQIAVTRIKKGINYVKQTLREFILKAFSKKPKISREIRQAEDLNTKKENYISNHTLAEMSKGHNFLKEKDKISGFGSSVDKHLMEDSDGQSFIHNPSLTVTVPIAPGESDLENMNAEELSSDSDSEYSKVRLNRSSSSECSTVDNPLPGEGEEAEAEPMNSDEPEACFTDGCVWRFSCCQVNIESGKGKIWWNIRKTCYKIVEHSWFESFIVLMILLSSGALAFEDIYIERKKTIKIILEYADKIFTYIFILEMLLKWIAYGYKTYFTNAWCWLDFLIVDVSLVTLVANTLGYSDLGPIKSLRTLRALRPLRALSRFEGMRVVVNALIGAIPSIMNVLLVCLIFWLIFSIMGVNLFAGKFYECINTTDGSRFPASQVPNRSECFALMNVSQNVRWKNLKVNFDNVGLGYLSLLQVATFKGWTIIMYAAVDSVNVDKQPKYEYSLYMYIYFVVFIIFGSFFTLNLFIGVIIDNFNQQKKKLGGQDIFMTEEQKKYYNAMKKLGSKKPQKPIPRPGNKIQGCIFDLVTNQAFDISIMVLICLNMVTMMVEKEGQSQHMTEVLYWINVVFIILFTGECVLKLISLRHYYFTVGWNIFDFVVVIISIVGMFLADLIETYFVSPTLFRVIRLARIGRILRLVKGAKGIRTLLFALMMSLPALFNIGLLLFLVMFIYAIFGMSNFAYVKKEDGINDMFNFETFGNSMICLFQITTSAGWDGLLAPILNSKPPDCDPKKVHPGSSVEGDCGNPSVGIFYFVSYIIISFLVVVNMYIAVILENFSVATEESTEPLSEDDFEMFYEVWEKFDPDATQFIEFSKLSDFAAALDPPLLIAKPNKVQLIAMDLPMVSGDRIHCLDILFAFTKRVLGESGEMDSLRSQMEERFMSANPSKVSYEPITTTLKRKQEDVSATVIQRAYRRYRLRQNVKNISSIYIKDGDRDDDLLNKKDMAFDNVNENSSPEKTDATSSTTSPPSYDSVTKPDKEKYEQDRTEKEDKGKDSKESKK

SMILES	IC50 [1]	IC50 [2]
CC[C@H](C)[C@@H]1NC(=O)[C@@H]2CSSC[C@@H]3NC(=O)[C@H](C(C)C)NC(=O)[C@H](CC(C)C)NC(=O)[C@H](CC(N)=O)NC(=O)[C@@H]4CCCN4C(=O)[C@H](CCCNC(=N)N)NC(=O)[C@H](CSSC[C@H](NC(=O)[C@@H](N)CC(=O)O)C(=O)N[C@@H](CC(C)C)C(=O)NCC(=O)N[C@@H](Cc4ccccc4)C(=O)N[C@@H](CCSC)C(=O)N[C@@H](CCCNC(=N)N)C(=O)N[C@@H](CCCCN)C(=O)N2)NC(=O)[C@H](CSSC[C@@H](C(=O)N[C@@H](CCCCN)C(=O)N[C@@H](CCCCN)C(=O)N[C@H](C(=O)N[C@@H](Cc2ccccc2)C(N)=O)C(C)C)NC(=O)[C@H](Cc2c[nH]c4ccccc24)NC(=O)[C@H](CCCCN)NC(=O)[C@H](Cc2cnc[nH]2)NC(=O)[C@H]([C@@H](C)O)NC(=O)[C@H](CCCNC(=N)N)NC(=O)[C@H](CO)NC3=O)NC(=O)[C@H](CCCCN)NC(=O)[C@H](CC(=O)O)NC(=O)[C@H](CC(N)=O)NC(=O)[C@H](CC(=O)O)NC(=O)[C@@H]2CCCN2C1=O (H-DCLGFMRKCIPDNDKCCRPNLVCSRTHKWCKKVF-NH2; disulfide 2-17, 9-23, 16-30)	> 4900 nM	> 5000 nM
CC[C@H](C)[C@@H]1NC(=O)[C@@H]2CSSC[C@@H]3NC(=O)[C@H](C(C)C)NC(=O)[C@H](CC(C)C)NC(=O)[C@H](CC(N)=O)NC(=O)[C@@H]4CCCN4C(=O)[C@H](CCCNC(=N)N)NC(=O)[C@H](CSSC[C@H](NC(=O)[C@@H](N)CC(=O)O)C(=O)N[C@@H](CC(C)C)C(=O)NCC(=O)N[C@@H](Cc4ccccc4)C(=O)N[C@@H](CCSC)C(=O)N[C@@H](CCCNC(=N)N)C(=O)N[C@@H](CCCCN)C(=O)N2)NC(=O)[C@H](CSSC[C@@H](C(=O)N[C@@H](CCCCN)C(=O)N[C@@H](Cc2ccc(O)cc2)C(=O)N[C@H](C(=O)N[C@@H](Cc2ccccc2)C(N)=O)C(C)C)NC(=O)[C@H](Cc2c[nH]c4ccccc24)NC(=O)[C@H](CCCCN)NC(=O)[C@H](Cc2c[nH]cn2)NC(=O)[C@H]([C@@H](C)O)NC(=O)[C@H](CCC(=O)O)NC(=O)[C@H](CO)NC3=O)NC(=O)[C@H](CCCCN)NC(=O)[C@H](CC(=O)O)NC(=O)[C@H](CC(N)=O)NC(=O)[C@H](CC(=O)O)NC(=O)[C@@H]2CCCN2C1=O (H-DCLGFMRKCIPDNDKCCRPNLVCSETHKWCKYVF-NH2; disulfide 2-17, 9-23, 16-30)	720 nM	> 5000 nM
CC[C@H](C)[C@@H]1NC(=O)[C@@H]2CSSC[C@@H]3NC(=O)[C@H](C(C)C)NC(=O)[C@H](CC(C)C)NC(=O)[C@H](CC(N)=O)NC(=O)[C@@H]4CCCN4C(=O)[C@H](CCCNC(=N)N)NC(=O)[C@H](CSSC[C@H](NC(=O)[C@@H](N)CC(=O)O)C(=O)N[C@@H](CC(C)C)C(=O)NCC(=O)N[C@@H](Cc4ccccc4)C(=O)N[C@@H](CCSC)C(=O)N[C@@H](CCCNC(=N)N)C(=O)N[C@@H](CCCCN)C(=O)N2)NC(=O)[C@H](CSSC[C@@H](C(=O)N[C@@H](CCCCN)C(=O)N[C@@H](Cc2ccc(O)cc2)C(=O)N[C@H](C(=O)N[C@@H](Cc2ccccc2)C(N)=O)C(C)C)NC(=O)[C@H](Cc2c[nH]c4ccccc24)NC(=O)[C@H](CCCCN)NC(=O)[C@H](Cc2cnc[nH]2)NC(=O)[C@H]([C@@H](C)O)NC(=O)[C@H](CCCNC(=N)N)NC(=O)[C@H](CO)NC3=O)NC(=O)[C@H](CCCCN)NC(=O)[C@H](CC(=O)O)NC(=O)[C@H](CC(N)=O)NC(=O)[C@H](CCC(=O)O)NC(=O)[C@@H]2CCCN2C1=O (H-DCLGFMRKCIPENDKCCRPNLVCSRTHKWCKYVF-NH2; disulfide 2-17, 9-23, 16-30)	280 nM	> 5000 nM
CC[C@H](C)[C@@H]1NC(=O)[C@@H]2CSSC[C@@H]3NC(=O)[C@H](C(C)C)NC(=O)[C@H](CC(C)C)NC(=O)[C@H](CC(N)=O)NC(=O)[C@@H]4CCCN4C(=O)[C@H](CCCNC(=N)N)NC(=O)[C@H](CSSC[C@H](NC(=O)[C@@H](N)CC(=O)O)C(=O)N[C@@H](CC(C)C)C(=O)NCC(=O)N[C@@H](Cc4ccccc4)C(=O)N[C@@H](CCSC)C(=O)N[C@@H](CCCNC(=N)N)C(=O)N[C@@H](CCCCN)C(=O)N2)NC(=O)[C@H](CSSC[C@@H](C(=O)N[C@@H](CCCCN)C(=O)N[C@@H](Cc2ccc(O)cc2)C(=O)N[C@H](C(=O)N[C@@H](Cc2ccccc2)C(N)=O)C(C)C)NC(=O)[C@H](Cc2c[nH]c4ccccc24)NC(=O)[C@H](CCCCN)NC(=O)[C@H](Cc2c[nH]cn2)NC(=O)[C@H]([C@@H](C)O)NC(=O)[C@H](CCCNC(=N)N)NC(=O)[C@H](CO)NC3=O)NC(=O)[C@H](CCCCN)NC(=O)[C@H](CC(=O)O)NC(=O)[C@H](CC(N)=O)NC(=O)[C@H](Cc2cccc3ccccc23)NC(=O)[C@@H]2CCCN2C1=O (H-DCLGFMRKCIP[1Nal]NDKCCRPNLVCSRTHKWCKYVF-NH2; disulfide 2-17, 9-23, 16-30)	100 nM	> 5000 nM
CC[C@H](C)[C@@H]1NC(=O)[C@@H]2CSSC[C@@H]3NC(=O)[C@H](C(C)C)NC(=O)[C@H](CC(C)C)NC(=O)[C@H](CC(N)=O)NC(=O)[C@@H]4CCCN4C(=O)[C@H](CCCNC(=N)N)NC(=O)[C@H](CSSC[C@H](NC(=O)[C@@H](N)CC(=O)O)C(=O)N[C@@H](CC(C)C)C(=O)NCC(=O)N[C@@H](Cc4ccccc4)C(=O)N[C@@H](CCSC)C(=O)N[C@@H](CCCNC(=N)N)C(=O)N[C@@H](CCCCN)C(=O)N2)NC(=O)[C@H](CSSC[C@@H](C(=O)N[C@@H](CCCCN)C(=O)N[C@@H](Cc2ccc(O)cc2)C(=O)N[C@H](C(=O)N[C@@H](Cc2ccccc2)C(N)=O)C(C)C)NC(=O)[C@H](Cc2c[nH]c4ccccc24)NC(=O)[C@H](CCCCN)NC(=O)[C@H](Cc2cnc[nH]2)NC(=O)[C@H](Cc2c[nH]c4ccccc24)NC(=O)[C@H](CCCNC(=N)N)NC(=O)[C@H](CO)NC3=O)NC(=O)[C@H](CCCCN)NC(=O)[C@H](CC(=O)O)NC(=O)[C@H](CC(N)=O)NC(=O)[C@H](CC(=O)O)NC(=O)[C@@H]2CCCN2C1=O (H-DCLGFMRKCIPDNDKCCRPNLVCSRWHKWCKYVF-NH2; disulfide 2-17, 9-23, 16-30)	50 nM	3600 nM
CSCC[C@@H]1NC(=O)[C@H](Cc2ccccc2)NC(=O)CNC(=O)[C@H](CC(C)C)NC(=O)[C@@H](NC(=O)[C@@H](N)CC(=O)O)CSSC[C@@H]2NC(=O)[C@@H]3CSSC[C@@H](C(=O)N[C@@H](CCCCN)C(=O)N[C@@H](Cc4ccc(O)cc4)C(=O)N[C@H](C(=O)N[C@@H](Cc4ccccc4)C(N)=O)C(C)C)NC(=O)[C@H](Cc4c[nH]c5ccccc45)NC(=O)[C@H](CCCCN)NC(=O)[C@H](Cc4cnc[nH]4)NC(=O)[C@H]([C@@H](C)O)NC(=O)[C@H](CCCNC(=N)N)NC(=O)[C@H](CO)NC(=O)[C@H](CSSC[C@H](NC(=O)[C@H](CCCCN)NC(=O)[C@H](CCCNC(=N)N)NC1=O)C(=O)N[C@@H](CC(C)C)C(=O)N1CCC[C@H]1C(=O)N[C@@H](CC(=O)O)C(=O)N[C@@H](CC(N)=O)C(=O)N[C@@H](CC(=O)O)C(=O)N[C@@H](CCCCN)C(=O)N3)NC(=O)[C@H](C(C)C)NC(=O)[C@H](CC(C)C)NC(=O)[C@H](CC(N)=O)NC(=O)[C@@H]1CCCN1C(=O)[C@H](CCCNC(=N)N)NC2=O (H-DCLGFMRKCLPDNDKCCRPNLVCSRTHKWCKYVF-NH2; disulfide 2-17, 9-23, 16-30)	140 nM	> 5000 nM
CC[C@H](C)[C@@H]1NC(=O)[C@@H]2CSSC[C@@H]3NC(=O)[C@H](C(C)C)NC(=O)[C@H](CC(C)C)NC(=O)[C@H](CC(N)=O)NC(=O)[C@@H]4CCCN4C(=O)[C@H](CCCNC(=N)N)NC(=O)[C@H](CSSC[C@H](NC(=O)[C@@H](N)CC(=O)O)C(=O)N[C@@H](CC(C)C)C(=O)NCC(=O)N[C@@H](Cc4ccccc4)C(=O)N[C@@H](CCSC)C(=O)N[C@@H](CCCNC(=N)N)C(=O)N[C@@H](CCCCN)C(=O)N2)NC(=O)[C@H](CSSC[C@@H](C(=O)N[C@@H](CCCCN)C(=O)N[C@@H](Cc2ccc(O)cc2)C(=O)N[C@H](C(=O)N[C@@H](CCCCN)C(N)=O)C(C)C)NC(=O)[C@H](Cc2c[nH]c4ccccc24)NC(=O)[C@H](CCCCN)NC(=O)[C@H](Cc2cnc[nH]2)NC(=O)[C@H]([C@@H](C)O)NC(=O)[C@H](CCCNC(=N)N)NC(=O)[C@H](CO)NC3=O)NC(=O)[C@H](CCCCN)NC(=O)[C@H](CC(=O)O)NC(=O)[C@H](CC(N)=O)NC(=O)[C@H](CC(=O)O)NC(=O)[C@@H]2CCCN2C1=O (H-DCLGFMRKCIPDNDKCCRPNLVCSRTHKWCKYVK-NH2; disulfide 2-17, 9-23, 16-30)	> 5000 nM	> 5000 nM
CC[C@H](C)[C@@H]1NC(=O)[C@@H]2CSSC[C@@H]3NC(=O)[C@H](C(C)C)NC(=O)[C@H](CC(C)C)NC(=O)[C@H](CC(N)=O)NC(=O)[C@@H]4CCCN4C(=O)[C@H](CCCNC(=N)N)NC(=O)[C@H](CSSC[C@H](NC(=O)[C@@H](N)CC(=O)O)C(=O)N[C@@H](CCCCN)C(=O)NCC(=O)N[C@@H](Cc4ccccc4)C(=O)N[C@@H](CCSC)C(=O)N[C@@H](CCCNC(=N)N)C(=O)N[C@@H](CCCCN)C(=O)N2)NC(=O)[C@H](CSSC[C@@H](C(=O)N[C@@H](CCCCN)C(=O)N[C@@H](Cc2ccc(O)cc2)C(=O)N[C@H](C(=O)N[C@@H](Cc2ccccc2)C(N)=O)C(C)C)NC(=O)[C@H](Cc2c[nH]c4ccccc24)NC(=O)[C@H](CCCCN)NC(=O)[C@H](Cc2cnc[nH]2)NC(=O)[C@H]([C@@H](C)O)NC(=O)[C@H](CCCNC(=N)N)NC(=O)[C@H](CO)NC3=O)NC(=O)[C@H](CCCCN)NC(=O)[C@H](CC(=O)O)NC(=O)[C@H](CC(N)=O)NC(=O)[C@H](CC(=O)O)NC(=O)[C@@H]2CCCN2C1=O (H-DCKGFMRKCIPDNDKCCRPNLVCSRTHKWCKYVF-NH2; disulfide 2-17, 9-23, 16-30)	120 nM	> 5000 nM

From ChEMBL document CHEMBL3797186, “Single Residue Substitutions That Confer Voltage-Gated Sodium Ion Channel Subtype Selectivity in the NaV1.7 Inhibitory Peptide GpTx-1” (J Med Chem, 2016)
